Test results reported in ChEMBL document CHEMBL1134641, “Progress toward the development of a safe and effective agent for treating reentrant cardiac arrhythmias: synthesis and evaluation of ibutilide analogues with enhanced metabolic stability and diminished proarrhythmic potential” (2001).

Experiments:
Canis familiaris [1] = experiment: QT interval measured in canine just after inducing atrial flutter (AFL) termination by the compound at a dose of 12.0 uM/kg; format: functional, Canis lupus familiaris, Heart
Summary of the method: (§1)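 Conscious, sling-restrained dogs with chronically implanted electrodes, studied after 2 weeks of recovery. Sustained AFL (>5 min) induced. Compound in saline given iv every 5 min to cumulative 0.024-12.0 µmol/kg. At AFL termination, HR, QT (paced cycle length 300 ms), AERP and VERP measured. Measurements then taken 3 min after each further dose. Significance p≤0.05 vs baseline.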

Canis familiaris [2] = experiment: Atrial effective refractory period (AERP) measured in canine just after inducing atrial flutter (AFL) termination by the compound at a dose of 9.6 uM/kg; format: functional, Canis lupus familiaris, Heart
Canis familiaris [3] = experiment: Number of canine in which nonsustained ventricular tachycardia (NSVT) was observed in PES-induced arrhythmias at an cumulative intravenous dose of 0.72 uM/kg; format: functional, Canis lupus familiaris, Cardiac ventricle
Summary of the method: (§2)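 Male mongrel dogs (16-22 kg) with LAD ligated in two stages, studied 24 h later. Programmed electrical stimulation at baseline and 15 min after each iv dose in saline (cumulative 0.24, 0.72, 2.4 µmol/kg). Saline controls then received a single 2.4 µmol/kg iv dose. Responses scored as NI (≤15 beats), NSVT (>15 beats, ends within 30 s), SVT (>30 s, needing pacing or cardioversion) or VF. A positive response was repeated.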

Canis familiaris [4] = experiment: Ventricular effective refractory (VEPR) period measured in canine 24-h Infarction model at an cumulative intravenous dose of 0.24 uM/kg; format: functional, Canis lupus familiaris, Heart
Summary of the method: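 Male mongrel dogs (16-22 kg) with LAD permanently ligated in two stages, studied 24 h after ligation. Compound given in saline (6.0 µmol/mL) as sequential intravenous doses to reach cumulative 0.24, 0.72 and 2.4 µmol/kg. VERP and other measurements taken at baseline and 15 min after each dose. Saline-dosed dogs served as controls. Results are means ± SEM, paired t-test, p ≤ 0.05.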

Canis familiaris [5] = experiment: Spontaneous arrhythmias measured in canine 24-h Infarction model at an cumulative intravenous dose of 2.4 uM/kg; format: functional, Canis lupus familiaris
Summary of the method: (§3)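 Dogs 24 h after two-stage LAD ligation. Compound in saline given iv in sequential doses (cumulative 0.24, 0.72, 2.4 µmol/kg); saline controls then given a single 2.4 µmol/kg iv dose. HR, IVR, BP, QT, spontaneous arrhythmias/min, ERPs and MAPD90 measured at baseline and 15 min after each dose. Means ± SEM, paired t-test, p≤0.05.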

Canis familiaris [6] = experiment: Heart Rate measured in canine just after inducing atrial flutter (AFL) termination by the compound at a dose of 12.0 uM/kg; format: functional, Canis lupus familiaris
Canis familiaris [7] = experiment: Atrial MAPD90 measured in canine 24-h Infarction model at an cumulative intravenous dose of 2.4 uM/kg; format: functional, Canis lupus familiaris, Cardiac atrium
Summary of the method: (§4)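 Male mongrel dogs (16-22 kg) with LAD permanently ligated in two stages; studied 24 h later. […] given IV in sequential doses to cumulative 0.24, 0.72, 2.4 µmol/kg. Saline controls (n=8) received vehicle, then a single IV 2.4 µmol/kg dose at the end. Measurements taken at baseline and 15 min after each dose. Means ± SEM, paired t-test, p ≤ 0.05.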

Canis familiaris [8] = experiment: Heart Rate measured in canine just after inducing atrial flutter (AFL) termination by the compound at a dose of 2.4 uM/kg; format: functional, Canis lupus familiaris
Canis familiaris [9] = experiment: Ventricular MAPD90 measured in canine 24-h Infarction model at an cumulative intravenous dose of 2.4 uM/kg; format: functional, Canis lupus familiaris, Heart; summary of the method: as §3
Canis familiaris [10] = experiment: Atrial MAPD90 measured in canine 24-h Infarction model at an cumulative intravenous dose of 0.24 uM/kg; format: functional, Canis lupus familiaris, Cardiac atrium; summary of the method: as §4
Canis familiaris [11] = experiment: Blood pressure measured in canine 24-h Infarction model at an cumulative intravenous dose of 2.4 uM/kg; format: functional, Canis lupus familiaris; summary of the method: as §4
Canis familiaris [12] = experiment: Number of canine in which nonsustained ventricular tachycardia (NSVT) was observed in PES-induced arrhythmias at an single intravenous dose of 2.4 uM/kg; format: functional, Canis lupus familiaris, Cardiac ventricle; summary of the method: as §2
Canis familiaris [13] = experiment: QT interval measured in canine just after inducing atrial flutter (AFL) termination by the compound at a dose of 1.2 uM/kg; format: functional, Canis lupus familiaris, Heart; summary of the method: as §1
Canis familiaris [14] = experiment: Ventricular MAPD90 measured in canine 24-h Infarction model at an cumulative intravenous dose of 0.72 uM/kg; format: functional, Canis lupus familiaris, Heart; summary of the method: as §3
Canis familiaris [15] = experiment: Number of canine in which nonsustained ventricular tachycardia (NSVT) was observed in PES-induced arrhythmias at an cumulative intravenous dose of 2.4 uM/kg; format: functional, Canis lupus familiaris, Cardiac ventricle; summary of the method: as §2
Canis familiaris [16] = organism: Canis familiaris; experiment: Atrial effective refractory period (AERP) measured in canine just after inducing atrial flutter (AFL) termination by the compound; format: functional, Canis lupus familiaris, Heart
Canis familiaris [17] = organism: Canis familiaris; experiment: Atrial flutter cycle length (AFCLl) measured in canine just after inducing atrial flutter (AFL) termination by the compound; format: functional, Canis lupus familiaris, Heart
Canis familiaris [18] = experiment: Number of canine in which arrhythmias could not be induced at an single intravenous dose of 2.4 uM/kg; format: functional, Canis lupus familiaris; summary of the method: as §2
Canis familiaris [19] = experiment: Heart Rate measured in canine just after inducing atrial flutter (AFL) termination by the compound at a dose of 4.8 uM/kg; format: functional, Canis lupus familiaris
Canis familiaris [20] = experiment: Number of canine in which ventricular fibrillation (VF) was observed in PES-induced arrhythmias at an cumulative intravenous dose of 2.4 uM/kg; format: functional, Canis lupus familiaris, Cardiac ventricle; summary of the method: as §2
Canis familiaris [21] = experiment: QT interval measured in canine just after inducing atrial flutter (AFL) termination by the compound at a dose of 7.2 uM/kg; format: functional, Canis lupus familiaris, Heart; summary of the method: as §1
Canis familiaris [22] = organism: Canis familiaris; experiment: Heart Rate measured in canine just after inducing atrial flutter (AFL) termination by the compound; format: functional, Canis lupus familiaris
Canis familiaris [23] = experiment: Atrial effective refractory period (AEPR) measured in canine 24-h Infarction model at a single intravenous dose of 2.4 uM/kg; format: functional, Canis lupus familiaris, Cardiac atrium; summary of the method: as §4
Canis familiaris [24] = experiment: Heart Rate measured in canine just after inducing atrial flutter (AFL) termination by the compound at a dose of 1.2 uM/kg; format: functional, Canis lupus familiaris
Canis familiaris [25] = experiment: Ventricular effective refractory period ([…]) measured in canine just after inducing atrial flutter (AFL) termination by the compound at a dose of 1.2 uM/kg; format: functional, Canis lupus familiaris, Heart
Summary of the method: (§5)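 Conscious dogs, loosely restrained in a sling, with exteriorized electrode leads, studied 2 weeks after instrumentation. AFL was induced and counted as sustained if it lasted 5 min. Compound in saline given intravenously every 5 min to cumulative 0.024-12.0 µmol/kg. VERP was measured at AFL termination and 3 min after each dose. Results are means ± SEM versus baseline, p ≤ 0.05.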

Canis familiaris [26] = experiment: Atrial effective refractory period (AERP) measured in canine just after inducing atrial flutter (AFL) termination by the compound at a dose of 4.8 uM/kg; format: functional, Canis lupus familiaris, Heart
Canis familiaris [27] = experiment: Heart Rate measured in canine just after inducing atrial flutter (AFL) termination by the compound at a dose of 7.2 uM/kg; format: functional, Canis lupus familiaris
Canis familiaris [28] = experiment: Idioventricular heart rate (IVR) measured in canine 24-h Infarction model at an cumulative intravenous dose of 2.4 uM/kg; format: functional, Canis lupus familiaris; summary of the method: as §4
Canis familiaris [29] = experiment: Blood pressure measured in canine 24-h Infarction model at an cumulative intravenous dose of 0.72 uM/kg; format: functional, Canis lupus familiaris; summary of the method: as §4
Canis familiaris [30] = experiment: Ventricular effective refractory period ([…]) measured in canine just after inducing atrial flutter (AFL) termination by the compound at a dose of 12.0 uM/kg; format: functional, Canis lupus familiaris, Heart; summary of the method: as §5
Canis familiaris [31] = experiment: Number of canine in which arrhythmias could not be induced at an cumulative intravenous dose of 2.4 uM/kg; format: functional, Canis lupus familiaris; summary of the method: as §2
Canis familiaris [32] = experiment: Ventricular effective refractory period ([…]) measured in canine just after inducing atrial flutter (AFL) termination by the compound at a dose of 4.8 uM/kg; format: functional, Canis lupus familiaris, Heart; summary of the method: as §5

## CCN(CCCCCC(C)(C)F)CCC[C@H](O)c1ccc(NS(C)(=O)=O)cc1.O=C(O)/C=C/C(=O)O
Canis familiaris [1]
  QT interval: 200 ms
Canis familiaris [2]
  AERP: 165 ms
Canis familiaris [3]
  No. of canine: 0
Canis familiaris [4]
  VERP: 162 ms
Canis familiaris [5]
  PVCs: 73 number min-1
Canis familiaris [6]
  HR: 122 beats min-1
Canis familiaris [7]
  Atrial MAPD90: 163 ms
Canis familiaris [8]
  HR: 113 beats min-1
Canis familiaris [9]
  Ventricular MAPD90: 185 ms
Canis familiaris [10]
  Atrial MAPD90: 148 ms
Canis familiaris [11]
  BP: 119 mmHg
Canis familiaris [12]
  No. of canine: 0
Canis familiaris [13]
  QT interval: 212 ms
Canis familiaris [14]
  Ventricular MAPD90: 170 ms
Canis familiaris [15]
  No. of canine: 1
Canis familiaris [16]
  AERP: 149 ms
Canis familiaris [17]
  AFLCl: 165 ms
Canis familiaris [18]
  No. of canine: 7
Canis familiaris [19]
  HR: 118 beats min-1
Canis familiaris [20]
  No. of canine: 0
Canis familiaris [21]
  QT interval: 205 ms
Canis familiaris [22]
  HR: 108 beats min-1
Canis familiaris [23]
  AERP: 179 ms
Canis familiaris [24]
  HR: 114 beats min-1
Canis familiaris [25]
  VERP: 144 ms
Canis familiaris [26]
  AERP: 166 ms
Canis familiaris [27]
  HR: 127 beats min-1
Canis familiaris [28]
  IVR: 124 beats min-1
Canis familiaris [29]
  BP: 115 mmHg
Canis familiaris [30]
  VERP: 137 ms
Canis familiaris [31]
  No. of canine: 10
Canis familiaris [32]
  VERP: 142 ms
